Bioassay records (PubChem BioAssay)
ERAP1 HTS inh: inhibitors of human ERAP1 aminopeptidase | inhibition, % at 10.7 µM | Q9NZ08 | actives 0.15% (n = 340,000) | recombinant ERAP1, Leu-AMC fluorescence, 60 min | AID 652197;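 active = mean replicate inhibition of at least 30%, or all replicates individually reaching that 30% level; inactive = mean below 30% and not every replicate reaching it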;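 also: 0% = neutral control wells and 100% = L-leucinethiol positive control wells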
SIRT5 inh: blocks human SIRT5 desuccinylation of peptide | Q9NXA8 | Purified SirT5, succinyl-peptide AMC, trypsin-coupled fluorescence | inhibition, % at 15 µM | actives 1.1% (n = 330,000); in the data active = inhibition above about 15%
Target sequence (Q9NXA8 whole entry, looked up): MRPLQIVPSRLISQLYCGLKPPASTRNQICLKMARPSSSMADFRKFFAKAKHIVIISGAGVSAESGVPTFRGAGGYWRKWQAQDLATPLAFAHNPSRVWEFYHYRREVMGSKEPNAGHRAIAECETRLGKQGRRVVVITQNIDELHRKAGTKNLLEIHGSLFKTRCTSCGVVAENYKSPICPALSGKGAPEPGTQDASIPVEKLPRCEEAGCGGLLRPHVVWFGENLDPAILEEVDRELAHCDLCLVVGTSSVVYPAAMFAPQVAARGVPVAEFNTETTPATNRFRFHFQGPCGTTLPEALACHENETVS
CFTR F508del cor: correctors of CFTR F508del function in bronchial epithelial cells. CFBE cells, YFP halide quenching; stimulated with forskolin plus potentiator P3; % fluorescence drop versus neutral controls. activity (quench increase), % at 7.58 µM. actives 0.36% (n = 350,000);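 active = mean added fluorescence quench of at least 8% versus neutral control, with both replicates also reaching 8%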;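 also: cells transiently co-express mutant CFTR-F508del with the halide-sensitive YFP; corrector assay measuring rescue of mutant channel to the surface after 24 h compound exposure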
S100A4 MyoIIA: inhibitors of human S100A4 binding to myosin IIA peptide | inhibition, % at 10.7 µM | P26447 | S100A4/TAMRA-MyoIIA peptide fluorescence polarization | actives 0.14% (n = 360,000);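 active = mean inhibition of at least 70% across replicates, with every replicate also reaching that level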
Target sequence (P26447 whole entry, looked up): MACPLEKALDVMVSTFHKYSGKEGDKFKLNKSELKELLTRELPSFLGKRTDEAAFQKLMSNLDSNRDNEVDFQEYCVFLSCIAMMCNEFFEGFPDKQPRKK
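Material: S100A4 monomer protein / Buffer or medium: 50 mM HEPES pH 7.2, 10 mM CaCl2, 100 mM KCl / Times: 5 min incubation before reading / Benchmarks: neutral control DMSO, positive control TFP / Reagent: labelled myosin peptide probe, 5 nM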
Ecoli rRNA inh: inhibitors of bacterial rRNA selective over humanized ribosomes. GFP signal change (wild-type ribosome), % (test concentration not listed). AID 720706. E. coli WT GFP vs humanized-ribosome RFP mutants, fluorescence, 24 h; stronger effect = lower value; DMSO median 0, no signal -100. actives 1.6% (n = 350,000);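 active = significant combined selectivity score with lowered wild-type GFP, culture density cut under 30%, mutant RFP and density less affected; inactive = any of these conditions unmet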
Active calls of the source: *; nt = no result shown; ! = not confirmed by another sample. An excerpt weighted towards active compounds, which were near 3.1% of everything screened.

SMILES	ERAP1 HTS inh	SIRT5 inh	CFTR F508del cor	S100A4 MyoIIA	Ecoli rRNA inh
O=[N+]([O-])c1ccc(CNc2ccc(Cl)cc2)s1	3.5	0.7	0.4	-2.5	-52.6
CC=Cc1ccc2n(c1=O)C[C@H]1[C@H](CO)[C@@H](C(=O)NCc3ccc(F)cc3)[C@@H]2N1S(C)(=O)=O (mixture of isomers)	1.2	-20.6	0.8	0.6	-1.5
Cc1cc(C)c(O)c(-c2cc(C(=O)Nc3cccnc3)[nH]n2)c1	-3.1	-6.9	-1.6	1.4	-32.5*
COc1ccccc1CNC(=O)COC(=O)c1cccc(S(=O)(=O)N2CCCCC2)c1	-1.9	-2.5	-0.2	8.8	-21.9
O=C(O)C1Nc2c(Cl)cc(Cl)c(Cl)c2C2C=CCC12 (stereo unspecified)	4.1	22.4*	0.8	-23.6	-16.7
CN=c1scc(-c2cccs2)n1/N=C/c1ccc(O)c(O)c1O	-2.8	2.9	1.1	-6.0	-13.2
Cc1cccc(C)c1OCC(O)CN1CCN(c2ccccn2)CC1 (stereo unspecified)	3.9	-1.8	0.9	12.8	-8.1
Oc1ccc(C=NNc2nc3ccccc3s2)c(O)c1	-6.6	nt	-1.8	-0.5	-54.8
O=C(c1ccc2c(c1)OCO2)N1CC[C@@H]2[C@@H](CO)Nc3ccc(-c4ccccc4)cc3[C@@H]21	-0.4	10.7	2.2	9.6	2.0
CCN(c1ccccc1)S(=O)(=O)c1nnc(NC(=O)C(C)(C)C)s1	3.1	29.7*	1.3	-0.5	3.1
COc1ccc(-c2cnc3c(c2)C(=O)N([C@@H](C)CO)C[C@H](C)[C@H](CN(C)C(=O)C2CCCCC2)O3)cc1	4.1	-14.3	2.0	62.0	2.2
Cc1ccc(NC(=O)C(=O)NCCc2c[nH]c3ccccc23)c(C)c1	-6.0	0.9	-4.4	7.7	4.9
COC(=O)[C@@H]1[C@@H](CO)[C@@H]2Cn3c(ccc(-c4ccccc4)c3=O)[C@@H]2N1C(=O)CC1CC1	8.3	-7.3	nt	75.5*	-0.2
C[C@@H]1CCCCO[C@H](CN(C)C(=O)Cc2ccccc2)[C@H](C)CN([C@H](C)CO)C(=O)c2cc(NS(=O)(=O)c3ccccc3)ccc2O1	-0.4	15.5*	-1.0	57.9	-0.2
COc1ccc(C(C)(O)c2nc(-c3cccs3)cs2)cc1 (stereo unspecified)	1.9	-1.1	-0.6	182.2*	-57.9
CCNC(=O)C[C@H]1CC[C@@H]2[C@@H](COc3ccc(NC(C)=O)cc3C(=O)N2C)O1	1.4	-1.0	-1.3	2.2	2.6
COc1cc2c(cc1NC(=O)c1ccco1)CCCC2	4.6	-1.3	-1.9	-5.2	-32.5*
COCCNC(=O)CCCn1c(=O)c2cc(OC)c(OC)cc2n(CC(=O)c2cccc(OC)c2)c1=O	nt	19.1*	-1.0	0.1	9.8
COc1cc(CN2CC(=O)N(c3ccccc3Cl)C2=S)cc(OC)c1OC	-3.2	-4.6	4.8	-6.6	-18.1*
CN(C)c1ccc(Nc2nc(N)c([N+](=O)[O-])c(N3CCOCC3)n2)cc1	2.8	2.2	nt	-33.4	-8.3
COc1ccc2c3c(n(C)c2c1)[C@H](CO)N(C(=O)C1CCCCC1)CC31CCN(C(=O)Nc2cccc(F)c2)CC1	nt	nt	-0.7	nt	-2.6
CC1CC(C)C[N+](=C2C=C(N3CCCC3)CC(C)(C)C2)C1 (stereo unspecified)	9.1	4.8	3.7	-4.6	-50.0
CO[C@@H]1CN(C)C(=O)c2ccc(NC(C)=O)cc2OC[C@H](C)N(Cc2cc(F)ccc2F)C[C@@H]1C	-1.5	4.8	2.5	105.3*	-9.3
COCCNC(=O)C1CCCN(C(=O)c2ccc(OC)c(F)c2)CC1 (stereo unspecified)	3.2	nt	1.8	2.7	nt
CC[n+]1c(C)sc2cc(OC)ccc21	30.0*	-5.0	-2.5	-10.6	16.4
SMILES	ERAP1 HTS inh	SIRT5 inh	CFTR F508del cor	S100A4 MyoIIA	Ecoli rRNA inh
CCOc1ccccc1NS(=O)(=O)c1ccc(Br)s1	0.9	7.8	-1.9	1.7	-21.2*
C[C@H]1CN([C@@H](C)CO)S(=O)(=O)c2ccc(-c3cccc(F)c3)cc2O[C@@H]1CN(C)S(=O)(=O)c1ccc(F)cc1	1.3	18.2*	3.1	-11.9	-0.9
C[C@@H]1CN([C@H](C)CO)C(=O)c2cccc(NS(=O)(=O)c3ccc(F)cc3)c2O[C@@H]1CN(C)C	-0.6	-4.4	-1.0	-1.1	2.2
COc1ccc(C(=O)c2cc(OC)c(OC)c(OC)c2)cc1OC	1.8	-1.5	13.2*	-4.9	2.6
COc1ccc(S(=O)(=O)N(C)C[C@@H]2Oc3c(NS(=O)(=O)c4cn(C)cn4)cccc3C(=O)N([C@H](C)CO)C[C@@H]2C)cc1	-0.7	-1.3	-0.7	-43.0	3.8
COCCCNc1nnc(Cc2ccc(Cl)cc2)c(=O)[nH]1	0.4	1.2	10.5*	1.0	5.2
CCOC(=O)CC(=O)CSc1nc2c(sc(=S)n2-c2ccc(C)c(C)c2)c(=O)[nH]1	-4.9	0.5	-4.4	-10.8	-18.1
CCN(CC(=O)Nc1ccccc1OC)CC(=O)Nc1sccc1C#N	-3.0	15.4*	-3.9	-0.5	-8.7
C[C@@H]1CCCCO[C@H](CN(C)C(=O)Cc2ccccc2)[C@H](C)CN([C@@H](C)CO)C(=O)c2cc(NC(=O)CCC(F)(F)F)ccc2O1	nt	nt	2.1	nt	-2.2
Cc1sc2ncnc(Sc3ccccc3C(=O)Nc3ccc(C#N)cc3)c2c1C	-0.6	-2.6	nt	2.1	-22.8*
